Measured values published in publication PMC3725831 (European journal of inorganic chemistry, 2011).
Like-named read-outs stand apart in the source and are kept apart here.

Columns and labels:
[1] = test system: HCT-116 (human colon carcinoma); test: MTS cytotoxicity assay, HCT-116 cells; assay type: cell-based
How it was run: (§1)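 Cells grown in McCoy's 5a with 10% FBS, 1% NEAA and 2% HEPES at 37 °C, 5% CO2, then seeded at 2000–5,000/well 24 h before dosing. Test compound in DMSO (<0.5% final) was given as six-point 4-fold serial dilutions for 24, 48 or 72 h. Read-out was MTS plus phenazine methosulphate for 3 h, OD490 versus DMSO controls. IC50 from curves; mean ± SE, three replications.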

[2] = test system: HT-29 (human colon adenocarcinoma); test: MTS cytotoxicity assay, HT-29 cells; assay type: cell-based
How it was run: as §1

[3] = test system: CCD-18Co (human colon fibroblasts); test: MTS cytotoxicity assay, non-cancerous CCD-18Co cells; assay type: cell-based
How it was run: as §1, with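 “Colon fibroblasts” for “Cells”, “EMEM” for “McCoy's 5a”, “1% L-glutamine” for “2% HEPES”, “CO2; used at PDL 26–35. Seeded” for “CO2, then seeded”, “MTS/phenazine” for “MTS plus phenazine”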

[4] = test system: Caco-2 (human epithelial colorectal adenocarcinoma); test: MTS cytotoxicity assay, Caco-2 cells; assay type: cell-based
[5] = test system: cancer and normal colon cells; settings: both cell lines (cancer and normal colon cells); cited from earlier work
[6] = test system: cisplatin-resistant ovarian and testicular cancer cell lines; settings: ref 9c; cited from earlier work

## COc1cc([C@@H]2c3cc4c(cc3[C@@H](O[C@@H]3O[C@@H]5CO[C@@H](C)O[C@H]5[C@H](O)[C@H]3O)[C@H]3COC(=O)[C@H]23)OCO4)cc(OC)c1O [Etoposide]
[1]; HCT-116, 24 h, read-out: IC50 HCT-116 24 hours
  IC50: 40.8 ± 0.5 µM
[1]; HCT-116, 48 h, read-out: IC50 HCT-116 48 hours
  IC50: 36.2 ± 2 µM
[1]; HCT-116, 72 h, read-out: IC50 HCT-116 72 hours
  IC50: 38.4 ± 1.2 µM
[2]; HT-29, 24 h, read-out: IC50 HT-29 24 hours
  IC50: 19.2 ± 0.8 µM
[2]; HT-29, 48 h, read-out: IC50 HT-29 48 hours
  IC50: 17.3 ± 1.9 µM
[2]; HT-29, 72 h, read-out: IC50 HT-29 72 hours
  IC50: 15.8 ± 2.4 µM
[3]; 24 h, read-out: IC50 CCD-18Co 24 hours
  IC50: 82.5 ± 3.1 µM
[3]; 48 h, read-out: IC50 CCD-18Co 48 hours
  IC50: 79.2 ± 1.2 µM
[3]; 72 h, read-out: IC50 CCD-18Co 72 hours
  IC50: 73.2 ± 1.9 µM
[4]; Caco-2, 24 h, read-out: IC50 Caco-2 24 hours
  IC50: 47.6 ± 0.8 µM
[4]; Caco-2, 48 h, read-out: IC50 Caco-2 48 hours
  IC50: 46.2 ± 1.9 µM
[4]; Caco-2, 72 h, read-out: IC50 Caco-2 72 hours
  IC50: 40.9 ± 1.5 µM

## N.N.[Cl][Pt][Cl] [Cisplatin]
[5]
  inhibition of cell proliferation: about 70%

## Cc1ccnc2c1ccc1c(C)ccnc12.Cc1ccnc2c1ccc1c(C)ccnc12.O=S(=O)([O-])[O-].[O]=[V+2] [metvan, bis(4,7-dimethyl-1,10-phenanthroline)sulfatooxovanadium(IV)]
[6]
  effectiveness against cisplatin-resistant cancer cell lines: highly effective
